# Bioassay records: PubChem, The Scripps Research Institute Molecular Screening Center
# A selection: hits, their analogues and other compounds. The true share with any hit is near 1.8%.
# TLR4-MyD88 BLA = inhibitors of human TLR4-MyD88 binding; AID 861; HeLa CL3-4 TLR4/MyD88 BLA complementation, FRET ratio; 200,000 tested, 0.18% active; O00206+Q99836; inhibition, % at 8.4 µM; in the data active = inhibition above about 25%;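 note: 0% = vehicle and 100% = reference inhibitor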
# NOD2-RIPK2 inh = NOD2-RIPK2 protein interaction inhibition. inhibition, % at 4.98 µM. O43353. 360,000 tested, 0.38% active. CHO BLA complementation NOD2-RIPK2, CCF4 ratio; in the data active = inhibition above about 21%;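 note: 0% = vehicle only and 100% = reference blocker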
# MC4R antagonist = antagonists of human melanocortin 4 receptor (MC4R). P32245. MC4R-expressing cells, MTII-stimulated cAMP, LANCE TR-FRET. inhibition, % at 6.5 µM. 360,000 tested, 0.48% active. AID 540295;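 active = inhibition above its plate's cutoff, the mean of tested wells on that plate plus 3 SD, cut at about 29% in these data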;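 note: 0% = Melanotan II alone and 100% = Melanotan II plus saturating MCL0020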
# Target sequence (P32245 whole entry, looked up): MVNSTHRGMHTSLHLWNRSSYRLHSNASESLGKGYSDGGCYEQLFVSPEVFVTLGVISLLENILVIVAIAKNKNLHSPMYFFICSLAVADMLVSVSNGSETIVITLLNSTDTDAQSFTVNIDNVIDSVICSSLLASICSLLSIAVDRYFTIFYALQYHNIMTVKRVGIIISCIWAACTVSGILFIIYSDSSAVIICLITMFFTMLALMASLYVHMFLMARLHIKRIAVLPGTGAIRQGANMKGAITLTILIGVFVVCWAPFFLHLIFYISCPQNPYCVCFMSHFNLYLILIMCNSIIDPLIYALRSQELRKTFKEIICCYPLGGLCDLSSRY
#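 Assay system: U2OS cells stably expressing human melanocortin 4 receptor (MC4R) / Dosing: 6.5 µM / Timing: compound 30 min, challenge 1 h, detection 1 h / Measured by: Eu-cAMP/anti-cAMP TR-FRET, emission 671 nm / Replicates: singlicate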
# MC4R ag barr = agonists of human melanocortin 4 receptor (MC4R) beta-arrestin | P32245 | U2OS MC4R beta-arrestin complementation, luminescence; percent of melanotan II response, DMSO zero | 360,000 tested, 0.98% active | AID 540308 | activation, % at 8.9 µM;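 active = activation above a per-plate cutoff, the mean activation of sample wells on that plate plus 3 SD, cut at about 8% in these data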
# TLR9-MyD88 block = TLR9-MyD88 interaction inhibition; Q9NR96+Q99836; CHO BLA complementation TLR9-MyD88, CCF4 FRET ratio; inhibition, % at 4.98 µM; 340,000 tested, 0.21% active; AID 504734;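 active = inhibition above the mean over all tested compounds plus 3 SD, cut at about 21% in these data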;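 note: 0% = DMSO only wells and 100% = clavulanate BLA inhibitor control wells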
# U2OS cAMP counter = U2OS forskolin cAMP inhibition counter-screen; inhibition, % at 6.5 µM; parental U2OS, LANCE TR-FRET; 1,600 tested, 26% active; shares compounds with MC4R antagonist; AID 602193;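 active = mean inhibition over triplicates above the low-control well mean plus 3 SD, set per campaign, cut at about 13% in these data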;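 note: signal is single emission at 671 nm which falls as cellular cAMP rises; 0% = forskolin-stimulated wells and 100% = buffer without forskolin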
# MC4R cAMP antag = human MC4R cAMP antagonism confirmation; MC4R-expressing cells, MTII-stimulated cAMP, TR-FRET; shares compounds with MC4R antagonist; inhibition, % at 6.5 µM; AID 602195; 1,600 tested, 27% active; in the data active = inhibition above about 29%;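 note: 0% = agonist stimulated wells alone and 100% = agonist stimulated wells plus saturating reference antagonist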
# * marks the source's active call; other numbers are inactive results; . = not tested or not shown.
SMILES,TLR4-MyD88 BLA,NOD2-RIPK2 inh,MC4R antagonist,MC4R ag barr,TLR9-MyD88 block,U2OS cAMP counter,MC4R cAMP antag
CC(=O)OC(C(=O)NCCN1CCOCC1)c1c(F)cccc1F (centres undefined),-25,1,5,2,9,.,.
CC(C)Cn1c(CN2CCN(c3ccccc3F)CC2)nc2c1c(=O)[nH]c(=O)n2C,-6,-13,29*,1,-3,0,8
O=C(CC1C(=O)NCCN1Cc1ccc(-c2ccccc2)cc1)NCCCn1ccnc1 (centres undefined),.,-17,31*,1,-2,-14,-24
COc1ccc(/C=C/C(=O)c2cc(F)ccc2OC(=O)c2ccc(OC)c(OC)c2)cc1OC,-7,3,12,-1,-7,.,.
Cc1ccc(C)c(-c2cc(C(=O)Nc3cccc(C(=O)O)c3)c3ccccc3n2)c1,7,-3,35*,-1,-5,-1,-4
CCOC(=O)N1CCC(N2C(=O)c3ccccc3C2Nc2cc(OC)c(OC)c(OC)c2)CC1 (centres undefined),-1,11,0,0,-3,.,.
NC(=O)c1ccc(SCC(=O)OCC(=O)NCC2CCCCC2)c([N+](=O)[O-])c1,.,5,31*,-3,5,10,36*
Cc1ccc(F)c(NC(=O)c2cncn2-c2ccccc2)c1,.,-6,30*,-1,-9,0,-9
O=C(Nc1nccs1)c1cc2cc(Cl)ccc2oc1=O,.,-4,33*,2,3,0,1
Cn1nc([N+](=O)[O-])nc1Sc1cccc2cccnc12,0,-3,30*,0,3,8,3
OC(c1ccccc1)C(NCCNCc1ccccc1)c1ccccc1 (centres undefined),.,0,2,0,2,.,.
CCOc1ccc(NC(=S)N2CCCN(Cc3cc(C)ccc3C)C2)cc1,10,-9,5,0,4,.,.
Cc1c(NC(=O)Nc2ccc(C(C)(C)C)cc2)c(=O)n(-c2ccccc2)n1C,.,-5,-2,-1,-7,.,.
N#C/C(=C\c1ccncc1)c1nc2ccccc2o1,.,0,11,0,.,.,.
Cn1c(SCC(=O)NNC(=S)Nc2ccccc2)nnc1-c1ccccc1,.,0,15,0,8,.,.
O=C1CC2(CCN(C(=O)c3ccc(Br)cc3)CC2)Oc2ccccc21,.,6,0,0,3,.,.
CC1CN(S(=O)(=O)c2ccc(C(=O)N3c4ccccc4CC3C)cc2)CC(C)O1 (centres undefined),.,11,29*,-1,-5,-2,-18
NS(=O)(=O)c1c(Sc2ccccc2C(=O)O)ccc2ccccc12,.,10,37*,0,0,17*,38*
O=C(OC1CCOC1=O)c1ccc(Cl)c(S(=O)(=O)N2CCCCC2)c1 (centres undefined),11,-4,34*,1,-4,11,11
OC(c1ccc(F)c(F)c1)c1nc(-c2cccc3cccnc23)cs1 (centres undefined),.,-2,8,2,.,.,.
O=C(OCC(=O)N1CCCC1=O)c1ncc(Cl)c(Cl)c1Cl,.,-7,31*,-1,6,4,-4
COC(=O)c1sc(-c2ccc(Cl)cc2)cc1NC(=O)/C=C/C(=O)O,.,-15,47*,1,-7,13*,20
COc1ccc(OC)c(NC(=O)COC(=O)CCCN=C2NS(=O)(=O)c3ccccc32)c1,.,-2,2,-3,5,.,.
CCOC(=O)C(C)(C)N(Cc1ccc(Cl)cc1)S(=O)(=O)c1ccc(Cl)c([N+](=O)[O-])c1,18,.,.,.,.,.,.
Cc1cc(Cl)ccc1C(O)c1ncc(-c2cccc3ccccc23)[nH]1 (centres undefined),.,-11,8,1,.,.,.
SMILES,TLR4-MyD88 BLA,NOD2-RIPK2 inh,MC4R antagonist,MC4R ag barr,TLR9-MyD88 block,U2OS cAMP counter,MC4R cAMP antag
O=S(=O)(O)c1nc2ccccc2[nH]1,.,-4,35*,0,2,-1,-8
CCOC(=O)C(=CNc1cc(C)nn1-c1ccc(C)cc1)C(=O)OCC,1,-16,-6,3,-17,.,.
CCN1C(=O)C2(C(C(=O)c3cc4ccccc4o3)=C(O)C(=O)N2CCCN2CCOCC2)c2ccccc21 (centres undefined),.,2,42*,-2,0,22*,50*
COc1ccc2c(Cl)c(C(=O)N/N=C3\CCCC(=O)C3)sc2c1,12,15,3,-1,6,.,.
O=C(c1nc2ccccn2c1CNCCn1ccc2ccccc21)N1CCOCC1,.,-11,32*,4,6,-10,-21
COc1ccc(NC(=O)CC(C)C)c(OC)c1,-4,-10,2,-1,-8,.,.
COC(=O)c1c(N2C(=O)[C@H]3[C@@H](C2=O)[C@]2(C(=O)Nc4c2ccc(C)c4C)N2CCC[C@@H]32)sc(C)c1C,10,-3,33*,2,5,3,14
CCOC(=O)CSc1nc2ccc(Nc3nc(N4CCOCC4)nc(N4CCOCC4)n3)cc2s1,5,6,30*,-1,7,-16,27
Cc1ccc(NC(=O)CN2CCC(NC(=O)c3cccc(F)c3)CC2)cc1C,.,-6,30*,3,-3,2,-7
O=C(Nc1cccc(-c2csc(Nc3cccc(C(F)(F)F)c3)n2)c1)c1ccccc1,.,-2,42*,2,-6,2,16
COC(=O)C1=C(C)N(Cc2ccccc2)C(=O)N[C@H]1c1cccc(C(F)(F)F)c1,.,-5,0,0,-4,.,.
COc1ccc(-n2c(-c3cccc(OC)c3)nc(=S)c3c2CCCC3)cc1,-12,-1,31*,-1,-7,17*,33*
O/N=C/C1=C(Cl)c2ccccc2CC1,3,3,-2,1,15,.,.
O=C(Cc1ccc(Cl)cc1)N/N=C1\CCCc2ccccc21,-8,-8,6,2,-4,.,.
O=C(CNc1ccc(F)cc1)N/N=C1\CCCc2ccccc21,12,0,30*,-1,-4,1,6
O=C(c1nc2ccccn2c1CNCCCn1nnc2ccccc21)N1CCOCC1,-30,6,10,-1,-4,.,.
CCN(CC)S(=O)(=O)c1ccc(Cl)c(C(=O)OC2CC(C)OC2=O)c1 (centres undefined),.,-2,40*,2,-10,9,20
CCC1CCCCN1C(=O)COC(=O)CSc1ccc(C(N)=O)cc1[N+](=O)[O-] (centres undefined),.,6,13,0,-18,.,.
CCCSc1ccc(-c2nn(-c3ccccc3)cc2/C=C(/C#N)C(=O)NCCCOC)cc1,-3,10,-5,3,-5,.,.
COC(=O)C(CC(C)C)NC(=O)/C=C/c1ccc(Cl)cc1 (centres undefined),7,-3,35*,2,0,7,20
